Experimental data collected from several papers.
Lines come from different studies, so protocols differ.
Target: Serine/threonine-protein kinase OSR1 (OXSR1, Homo sapiens, UniProt O95747)

| Compound | assay | setting | endpoint | result |
| --- | --- | --- | --- | --- |
| CC(C)S(=O)(=O)c1ccc2nccc(Nc3ccc4sc(C5CCCC5)nc4c3)c2c1 | enzyme activity, inhibitor | 1 µM | activity vs control | 108% |
| C#Cc1cc(-c2cc(Nc3nc(N[C@@H](C)c4ccc(F)cn4)ncc3Cl)n[nH]2)ccc1C=O | enzyme activity, inhibitor | 0.2 µM | inhibition | 18.2% |
| Cc1ccc(NC(=O)c2ccnc(C(F)(F)F)c2)cc1-c1cc(OCCO)nc(N2CCOCC2)c1 | binding | 1 µM | remaining binding | 89% |
| C=CC(=O)N1CCC([C@@H]2CCNc3c(C(N)=O)c(-c4ccc(Oc5ccccc5)cc4)nn32)CC1 | enzyme activity, inhibitor | 1 µM | inhibition | 0% |
| CCCCC(=O)Nc1ccc(-c2ccc3ncn(CCC)c(=O)c3c2)cn1 | binding, competition with immobilised ligand | 0.5 µM | remaining binding | 100% |
| CO[C@@H]1[C@H](N(C)C(=O)c2ccccc2)C[C@H]2O[C@]1(C)n1c3ccccc3c3c4c(c5c6ccccc6n2c5c31)C(=O)NC4 | enzyme activity, inhibitor | 1 µM | inhibition | 24% |
| C[C@H]1CC[C@H](n2c3cnccc3c3cnc(Nc4ccc5c(n4)CCN(C(=O)CO)C5)nc32)CC1 | cell-free assay | 1 µM | remaining signal | 100% |
| Cc1cc(O)c(-c2ccc([C@@H](C)CN(C)C)cc2)c2c1[nH]c(=O)c1sccc12 | enzyme activity, inhibitor | 0.1 µM | inhibition | 6.5% |
